A short description of experiment [1]: Ratio of inhibitory activities against endothelin converting enzyme-1(ECE-1) and neutral endopeptidase (NEP).
In experiment [2] the target is T1, Endothelin-converting enzyme 1 (Homo sapiens, UniProt P42892).
T1 sequence (P42892 whole entry): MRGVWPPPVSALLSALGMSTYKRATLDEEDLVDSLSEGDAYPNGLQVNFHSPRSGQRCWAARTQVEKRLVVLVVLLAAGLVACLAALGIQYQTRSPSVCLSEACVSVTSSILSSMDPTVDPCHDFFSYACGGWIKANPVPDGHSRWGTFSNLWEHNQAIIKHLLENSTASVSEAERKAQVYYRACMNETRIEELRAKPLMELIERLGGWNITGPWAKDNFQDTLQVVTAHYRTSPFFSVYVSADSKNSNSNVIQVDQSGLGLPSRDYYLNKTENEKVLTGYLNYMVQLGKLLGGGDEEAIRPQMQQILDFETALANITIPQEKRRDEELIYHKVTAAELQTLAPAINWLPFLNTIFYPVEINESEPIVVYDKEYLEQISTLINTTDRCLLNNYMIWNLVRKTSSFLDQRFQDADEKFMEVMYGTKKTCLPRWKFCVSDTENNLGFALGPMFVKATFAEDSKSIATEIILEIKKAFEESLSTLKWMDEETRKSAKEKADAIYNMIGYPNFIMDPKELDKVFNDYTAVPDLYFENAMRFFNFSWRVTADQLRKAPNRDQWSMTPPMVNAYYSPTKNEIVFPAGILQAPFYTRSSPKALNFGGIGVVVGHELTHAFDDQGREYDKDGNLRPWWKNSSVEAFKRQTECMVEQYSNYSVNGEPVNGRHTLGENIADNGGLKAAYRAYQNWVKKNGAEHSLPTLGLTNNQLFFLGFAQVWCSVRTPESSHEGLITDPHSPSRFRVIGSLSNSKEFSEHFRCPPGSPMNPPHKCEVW
Description: Inhibitory activity was assessed on CHO cells expressing recombinant human Endothelin-converting enzyme 1 (ECE-1). In kind it is cell-based. The procedure, abridged:
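Membrane preparation (10 µg protein) from CHO cells expressing human ECE-1 was preincubated with compound for 20 min at room temperature in 50 mM Tes pH 7.0 with 0.005% Triton X-100. Human big ET-1 was added to a final 0.2 µM for 2 h at 37 °C. ET-1 formed was measured by [¹²⁵I]ET-1 radioimmunoassay.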

Another experiment addresses Neprilysin (Homo sapiens, UniProt P08473). Description: Inhibitory activity against neutral endopeptidase (NEP).
In experiment [3] the target is T2, Endothelin-converting enzyme 1 (Homo sapiens) (UniProt P42892).
T2 sequence (whole entry): T1 sequence (P42892 whole entry)
Description: Inhibitory activity (1 uM) was assessed on CHO cells expressing in recombinant human Endothelin-converting enzyme 1 (ECE-1). Format: cell-based.

Experiment [4] concerns the target T3, Neprilysin (Rattus norvegicus) (UniProt P07861).
T3 sequence (whole entry): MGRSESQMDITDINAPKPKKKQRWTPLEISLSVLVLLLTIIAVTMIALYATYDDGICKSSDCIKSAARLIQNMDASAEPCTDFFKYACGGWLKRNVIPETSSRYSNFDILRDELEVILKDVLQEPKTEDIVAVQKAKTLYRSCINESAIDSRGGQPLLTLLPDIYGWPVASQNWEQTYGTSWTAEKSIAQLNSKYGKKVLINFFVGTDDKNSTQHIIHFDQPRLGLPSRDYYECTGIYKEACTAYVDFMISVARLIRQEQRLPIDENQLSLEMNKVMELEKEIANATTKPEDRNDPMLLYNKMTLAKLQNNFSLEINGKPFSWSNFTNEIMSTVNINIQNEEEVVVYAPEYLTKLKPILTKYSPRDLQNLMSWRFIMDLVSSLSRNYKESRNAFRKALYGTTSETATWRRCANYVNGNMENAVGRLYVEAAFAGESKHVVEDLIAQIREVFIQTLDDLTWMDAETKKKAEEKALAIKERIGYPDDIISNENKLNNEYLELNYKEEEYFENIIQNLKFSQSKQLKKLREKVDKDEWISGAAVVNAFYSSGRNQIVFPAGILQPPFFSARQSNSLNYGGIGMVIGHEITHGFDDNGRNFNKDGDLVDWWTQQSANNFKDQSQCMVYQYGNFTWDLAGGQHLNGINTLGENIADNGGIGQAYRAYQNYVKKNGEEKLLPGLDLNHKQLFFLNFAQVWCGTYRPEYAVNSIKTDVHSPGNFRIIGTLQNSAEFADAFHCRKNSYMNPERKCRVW
Description: Inhibitory activity (10 uM) against rat neutral endopeptidase (NEP).

Neprilysin, sequence (P08473 whole entry): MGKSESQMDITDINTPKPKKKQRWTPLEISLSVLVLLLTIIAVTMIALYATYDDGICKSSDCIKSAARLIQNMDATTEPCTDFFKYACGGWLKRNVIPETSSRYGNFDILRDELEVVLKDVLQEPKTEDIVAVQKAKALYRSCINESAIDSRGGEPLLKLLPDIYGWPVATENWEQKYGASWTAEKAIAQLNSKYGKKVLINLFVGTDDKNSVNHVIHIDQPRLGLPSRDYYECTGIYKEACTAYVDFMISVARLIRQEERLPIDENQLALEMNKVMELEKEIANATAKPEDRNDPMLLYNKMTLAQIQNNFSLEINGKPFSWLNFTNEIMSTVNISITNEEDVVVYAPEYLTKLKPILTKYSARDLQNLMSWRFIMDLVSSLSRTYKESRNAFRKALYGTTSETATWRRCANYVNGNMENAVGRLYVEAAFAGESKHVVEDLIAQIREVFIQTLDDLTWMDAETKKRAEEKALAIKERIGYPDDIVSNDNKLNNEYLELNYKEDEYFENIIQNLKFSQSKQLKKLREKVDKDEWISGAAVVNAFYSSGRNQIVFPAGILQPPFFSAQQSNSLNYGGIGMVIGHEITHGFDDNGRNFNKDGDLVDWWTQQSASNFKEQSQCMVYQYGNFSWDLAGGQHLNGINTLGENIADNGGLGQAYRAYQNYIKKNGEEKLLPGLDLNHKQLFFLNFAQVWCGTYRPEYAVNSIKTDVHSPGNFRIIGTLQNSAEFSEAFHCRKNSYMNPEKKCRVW

Turning to `O=C(NCCc1ccc(-c2ccccc2)cc1)[C@H](CC#Cc1ccc(F)cc1F)NCP(=O)(O)O`, the Selectivity in experiment [1] turned out to be 89. Besides, the results for the IC50 (in experiment [2]; against Neprilysin) were 0.028 µM and 2.5 µM, respectively.

On to `O=C(NCCc1ccc(-c2ccccc2)cc1)[C@H](CC#Cc1ccccc1F)NCP(=O)(O)O`, for which the Selectivity in experiment [1] was 197. Further, the IC50 was 0.033 µM in experiment [2] and 6.5 µM on Neprilysin.

Consider `O=C(O)[C@H](Cc1ccc(-c2ccccc2)cc1)NC(=O)[C@H](CC#Cc1ccccc1F)NCP(=O)(O)O`, for which the Selectivity in experiment [1] is 19. Moreover, the IC50 in experiment [2] is 0.013 µM; on Neprilysin, 0.25 µM.

As for `O=C(NCCc1ccc(-c2ccccc2)cc1)[C@H](CCCc1ccccc1F)NCP(=O)(O)O`, the inhibition in experiment [3] amounted to 8%.

With `CSCC[C@H](NC(=O)[C@H](CC#Cc1ccccc1F)NCP(=O)(O)O)C(=O)O`, the Selectivity in experiment [1] came out at 18. The IC50 in experiment [2] came to 0.23 µM; at Neprilysin, 4.06 µM.

Take `Cc1ccc(C#CC[C@H](NCP(=O)(O)O)c2nn[nH]n2)cc1`: in experiment [3], the inhibition was determined as 45%.

For the compound `O=C(NCCc1ccccc1)[C@H](CC#Cc1ccc(F)cc1F)NCP(=O)(O)O`, in experiment [2], the IC50 is 0.11 µM.

As to `O=C(O)[C@H](Cc1ccccc1)NC(=O)[C@H](CC#Cc1ccccc1F)NCP(=O)(O)O`, the Selectivity in experiment [1] stood at 21. Besides, the IC50 amounted to 0.056 µM in experiment [2] and 1.2 µM against Neprilysin.

Take `O=C(NCCc1ccc(Br)cc1)[C@H](CC#Cc1ccccc1F)NCP(=O)(O)O`: the Selectivity in experiment [1] was determined as 364. Moreover, the IC50 in experiment [2] worked out at 0.11 µM; against Neprilysin, 40 µM.

Consider `O=C(NCCc1ccc(Br)cc1)[C@H](CC#Cc1ccc(F)cc1F)NCP(=O)(O)O`, for which, in experiment [1], the Selectivity is 20. For the same compound, the IC50 in experiment [2] came out at 0.043 µM; against Neprilysin it was 0.86 µM.

On to `O=C(O)CN1C(=O)[C@@H](NC(=O)[C@H](CC#Cc2ccc(F)cc2F)NCP(=O)(O)O)CCc2ccccc21`, for which the Selectivity in experiment [1] is 9. The IC50 was found to be 0.082 µM in experiment [2] and 0.73 µM at Neprilysin.

As to `O=C(O)[C@H](CC#Cc1ccc(F)cc1F)NCP(=O)(O)O`, in experiment [1], the Selectivity came out at 153. The IC50 is 0.17 µM in experiment [2] and 26 µM against Neprilysin.

Regarding `O=C(NCCc1ccccn1)[C@H](CC#Cc1ccc(F)cc1F)NCP(=O)(O)O`, the Selectivity in experiment [1] worked out at 32. In addition, the IC50 in experiment [2] turned out to be 0.31 µM; on Neprilysin it was 10 µM.

On to `O=P(O)(O)CN[C@@H](CC#Cc1ccccc1)c1nn[nH]n1`, for which the Selectivity in experiment [1] came out at 0.3. In addition, the IC50 was 0.59 µM in experiment [2] and 0.17 µM on Neprilysin.

With `CC(C)C[C@H](NC(=O)[C@H](CC#Cc1ccccc1)NCP(=O)(O)O)C(=O)O`, the Selectivity in experiment [1] was 1.9. The IC50 came out at 0.51 µM in experiment [2] and 0.948 µM at Neprilysin.

For `O=C(O)[C@H](Cc1ccc2ccccc2c1)NC(=O)[C@H](CC#Cc1ccccc1F)NCP(=O)(O)O`, in experiment [1], the Selectivity stood at 52. Moreover, the IC50 in experiment [2] is 0.025 µM; on Neprilysin, 1.3 µM.

As to `CC(C)CCNC(=O)[C@H](CC#Cc1ccc(F)cc1F)NCP(=O)(O)O`, in experiment [1], the Selectivity was found to be 164. Further, the IC50 in experiment [2] was determined as 0.14 µM; on Neprilysin, 23 µM.

Regarding `O=P(O)(O)CN[C@@H](CC#Cc1ccccc1F)c1nnn[nH]1`, the Selectivity in experiment [1] amounted to 0.1. The IC50 in experiment [2] was 0.15 µM; at Neprilysin, 0.014 µM.

`O=C(NCCc1ccccc1)[C@H](CC#Cc1ccccc1F)NCP(=O)(O)O`: the Selectivity in experiment [1] was 83. Further, the figures for the IC50 (in experiment [2]; at Neprilysin) were 0.23 µM and 19 µM, respectively.

As for `COc1ccccc1C#CC[C@H](NCP(=O)(O)O)c1nn[nH]n1`, in experiment [3], the inhibition stood at 0%.

Consider `O=C(O)[C@H](CC#Cc1ccccc1F)NC(=O)[C@H](CC#Cc1ccccc1F)NCP(=O)(O)O`, for which the Selectivity in experiment [1] amounted to 225. Besides, the IC50 in experiment [2] came to 0.028 µM; against Neprilysin, 6.3 µM.

With `O=C(O)[C@H](CC#Cc1ccccc1F)NCP(=O)(O)O`, the Selectivity in experiment [1] turned out to be 46. Also, the values for the IC50 (in experiment [2]; on Neprilysin) were 0.24 µM and 11 µM, respectively.

Regarding `COc1ccc(CCNC(=O)[C@H](CC#Cc2ccc(F)cc2F)NCP(=O)(O)O)cc1OC`, the IC50 in experiment [2] is 0.16 µM. In experiment [4], the inhibition was 21%.

Regarding `CN(CCc1ccccc1)C(=O)[C@H](CC#Cc1ccccc1F)NCP(=O)(O)O`, the inhibition in experiment [3] was determined as 3%.

On to `CC(C)C[C@H](NC(=O)[C@H](CC#Cc1ccc(F)cc1F)NCP(=O)(O)O)C(=O)O`, for which, in experiment [1], the Selectivity was determined as 131. For the same compound, the IC50 in experiment [2] stood at 0.051 µM; against Neprilysin it was 6.7 µM.

On to `O=C(NCCCCc1ccccc1)[C@H](CC#Cc1ccccc1F)NCP(=O)(O)O`, for which the inhibition in experiment [3] is 0%.

In the case of `O=P(O)(O)C(CCc1cccc2ccccc12)N[C@@H](Cc1ccc(-c2ccccc2)cc1)c1nnn[nH]1` (stereo not given in full), the Selectivity in experiment [1] is 0.29. The IC50 in experiment [2] worked out at 0.017 µM; on Neprilysin, 0.005 µM.

In the case of `CC(C)C[C@H](NC(=O)[C@H](CC#Cc1cccc(F)c1)NCP(=O)(O)O)C(=O)O`, in experiment [2], the IC50 is 0.4 µM.

As for `CC(C)[C@H](NC(=O)[C@H](CC#Cc1ccccc1F)NCP(=O)(O)O)C(=O)O`, the Selectivity in experiment [1] was found to be 57. The IC50 in experiment [2] was found to be 0.11 µM; on Neprilysin, 6.3 µM.

Consider `O=C(NCCc1c[nH]c2ccccc12)[C@H](CC#Cc1ccc(F)cc1F)NCP(=O)(O)O`, for which the Selectivity in experiment [1] stood at 87. Besides, the IC50 in experiment [2] worked out at 0.111 µM; at Neprilysin, 9.7 µM.

With `O=C(NCc1ccccc1)[C@H](CC#Cc1ccccc1F)NCP(=O)(O)O`, the Selectivity in experiment [1] came to 220. The results for the IC50 (in experiment [2]; on Neprilysin) were 0.25 µM and 55 µM, respectively.

Regarding `CC(C)C[C@H](NC(=O)[C@H](CC#Cc1ccccc1Cl)NCP(=O)(O)O)C(=O)O`, in experiment [2], the IC50 turned out to be 4.3 µM. This compound also returned an inhibition in experiment [4] of 38%.

On to `O=C(NCCc1ccc2ccccc2c1)[C@H](CC#Cc1ccc(F)cc1F)NCP(=O)(O)O`, for which the Selectivity in experiment [1] was 132. In addition, the figures for the IC50 (in experiment [2]; at Neprilysin) were 0.053 µM and 7 µM, respectively.

Turning to `O=C(O)[C@H](CC1CCCCC1)NC(=O)[C@H](CC#Cc1ccc(F)cc1F)NCP(=O)(O)O`, in experiment [1], the Selectivity is 148. Besides, the values for the IC50 (in experiment [2]; against Neprilysin) were 0.014 µM and 2.07 µM, respectively.

As for `O=C(NCCc1cccc2ccccc12)[C@H](CC#Cc1ccccc1F)NCP(=O)(O)O`, the Selectivity in experiment [1] turned out to be 82. Moreover, the IC50 in experiment [2] amounted to 0.13 µM; against Neprilysin, 10.7 µM.

For the compound `CC(C)C[C@H](NC(=O)[C@H](CC#Cc1ccccc1F)NCP(=O)(O)O)C(=O)O`, the IC50 in experiment [2] amounted to 0.12 µM.

On to `O=C(NCCc1cccc2ccccc12)[C@H](CC#Cc1ccc(F)cc1F)NCP(=O)(O)O`, for which the Selectivity in experiment [1] amounted to 182. Besides, the IC50 is 0.034 µM in experiment [2] and 6.2 µM on Neprilysin.

In the case of `CC(C)C[C@H](NC(=O)[C@H](CC#Cc1ccc(F)cc1F)NCP(=O)(O)O)C(=O)N[C@@H](C)C(=O)O`, the Selectivity in experiment [1] worked out at 725. In addition, the values for the IC50 (in experiment [2]; on Neprilysin) were 0.008 µM and 5.8 µM, respectively.

As to `O=C(NCCCc1ccccc1)[C@H](CC#Cc1ccc(F)cc1F)NCP(=O)(O)O`, the IC50 in experiment [2] turned out to be 0.15 µM.

Turning to `O=C(NCCc1c[nH]c2ccccc12)[C@H](CC#Cc1ccccc1F)NCP(=O)(O)O`, in experiment [1], the Selectivity stood at 132. For the same compound, the IC50 in experiment [2] was 0.076 µM; at Neprilysin, 10 µM.

Broadly, the IC50 is the concentration that gives 50% inhibition. By inhibition is commonly meant the percentage by which the read-out fell short of the control.

Values taken from ChEMBL document CHEMBL1131381, “Design and synthesis of potent, selective inhibitors of endothelin-converting enzyme” (J Med Chem, 1998).
